pIC50: −log10 of the molar value.
Experiments:
Assay type in all cases: functional, organism-based
[1] = system: Human orthopneumovirus; assay: Inhibitory concentration was evaluated against human respiratory syncytial virus,(HRSV) strain A2.
In short: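 HRSV strain A2 (160 PFU/well) on human foreskin fibroblasts seeded 4 × 10^4/well day 0. Compound added day 1, serially diluted 2-fold over 10 concentrations, at least in duplicate. After 4 days at 37 °C, virus growth quantified by ELISA. IC50 = 50% growth inhibition, averaged; tested in two separate weeks, retested if values differed over 2-fold.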

[2] = system: Human alphaherpesvirus 1; assay: Inhibitory concentration was evaluated against herpes simplex 1,strain patton.
In short: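 HSV-1 strain Patton in African green monkey kidney (Vero) cells, seeded 4 × 10^4/well on day 0. Compound added day 1 as 10 two-fold dilutions, at least in duplicate, then virus added. Growth measured by ELISA 28 h post-infection. IC50 = 50% growth inhibition, averaged; repeated in two different weeks, retested if over 2-fold apart.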

[3] = system: Human betaherpesvirus 5; assay: Inhibitory concentration was evaluated against human cytomegalovirus (HCMV),strain Ad169.
In short: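 HCMV Ad169 engineered to encode β-glucuronidase. Human foreskin fibroblasts seeded 4 × 10^4/well on day 0. Compound added day 1 as 10 two-fold dilutions, each at least in duplicate, then virus added. Growth read as β-glucuronidase in culture on day 4. IC50 averaged; each compound run at least twice in different weeks, retested if IC50s differed over 2-fold.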

| pIC50 [1] | pIC50 [2] | pIC50 [3] | Compound |
| --- | --- | --- | --- |
| < 4.60 | – | – | Cc1ccc(S(=O)(=O)N(CCC(N)=O)CCC(N)=O)cc1Nc1nc(Nc2ccc(-c3ccc(Nc4nc(Nc5cc(S(=O)(=O)N(CCC(N)=O)CCC(N)=O)ccc5C)nc(Nc5cc(S(=O)(=O)N(CCC(N)=O)CCC(N)=O)ccc5C)n4)cc3S(=O)(=O)O)c(S(=O)(=O)O)c2)nc(Nc2cc(S(=O)(=O)N(CCC(N)=O)CCC(N)=O)ccc2C)n1 |
| 6.82 | 5.26 | < 4.60 | NC(=O)CCN(CCC(N)=O)S(=O)(=O)c1cccc(Nc2nc(Nc3cccc(S(=O)(=O)N(CCC(N)=O)CCC(N)=O)c3)nc(Nc3ccc(/C=C/c4ccc(Nc5nc(Nc6cccc(S(=O)(=O)N(CCC(N)=O)CCC(N)=O)c6)nc(Nc6cccc(S(=O)(=O)N(CCC(N)=O)CCC(N)=O)c6)n5)cc4S(=O)(=O)O)c(S(=O)(=O)O)c3)n2)c1 |
| 7.05 | 4.83 | 5.64 | O=S(=O)(O)c1cc(Nc2nc(Nc3cccc(S(=O)(=O)N(CCO)CCO)c3)nc(Nc3cccc(S(=O)(=O)N(CCO)CCO)c3)n2)ccc1-c1ccc(Nc2nc(Nc3cccc(S(=O)(=O)N(CCO)CCO)c3)nc(Nc3cccc(S(=O)(=O)N(CCO)CCO)c3)n2)cc1S(=O)(=O)O |
| < 4.60 | 4.60 | < 4.60 | Cc1cc(-c2ccc(Nc3nc(Nc4cccc(S(=O)(=O)N(CCC(N)=O)CCC(N)=O)c4)nc(Nc4cccc(S(=O)(=O)N(CCC(N)=O)CCC(N)=O)c4)n3)c(C)c2)ccc1Nc1nc(Nc2cccc(S(=O)(=O)N(CCC(N)=O)CCC(N)=O)c2)nc(Nc2cccc(S(=O)(=O)N(CCC(N)=O)CCC(N)=O)c2)n1 |
| 6.62 | < 4.60 | 5.92 | NC(=O)CCNS(=O)(=O)c1cccc(Nc2nc(Nc3cccc(S(=O)(=O)NCCC(N)=O)c3)nc(Nc3ccc(-c4ccc(Nc5nc(Nc6cccc(S(=O)(=O)NCCC(N)=O)c6)nc(Nc6cccc(S(=O)(=O)NCCC(N)=O)c6)n5)cc4S(=O)(=O)O)c(S(=O)(=O)O)c3)n2)c1 |
| < 4.60 | < 4.60 | < 4.60 | CCCN(CCC)S(=O)(=O)c1cccc(Nc2nc(Nc3cccc(S(=O)(=O)N(CCC)CCC)c3)nc(Nc3ccc(-c4ccc(Nc5nc(Nc6cccc(S(=O)(=O)N(CCC)CCC)c6)nc(Nc6cccc(S(=O)(=O)N(CCC)CCC)c6)n5)cc4S(=O)(=O)O)c(S(=O)(=O)O)c3)n2)c1 |
| 5.77 | 5.06 | 5.92 | NS(=O)(=O)c1cccc(Nc2nc(Nc3cccc(S(N)(=O)=O)c3)nc(Nc3ccc(-c4ccc(Nc5nc(Nc6cccc(S(N)(=O)=O)c6)nc(Nc6cccc(S(N)(=O)=O)c6)n5)cc4S(=O)(=O)O)c(S(=O)(=O)O)c3)n2)c1 |
| 6.46 | 5.12 | 6.05 | NC(=O)CCN(CCC(N)=O)S(=O)(=O)c1cccc(Nc2nc(Nc3cccc(S(=O)(=O)N(CCC(N)=O)CCC(N)=O)c3)nc(Nc3ccc(-c4ccc(Nc5nc(Nc6cccc(S(=O)(=O)N(CCC(N)=O)CCC(N)=O)c6)nc(Nc6cccc(S(=O)(=O)N(CCC(N)=O)CCC(N)=O)c6)n5)cc4C(=O)O)c(C(=O)O)c3)n2)c1 |
| 4.65 | – | < 4.60 | NC(=O)CCN(CCC(N)=O)S(=O)(=O)c1cccc(Nc2nc(Nc3cccc(S(=O)(=O)N(CCC(N)=O)CCC(N)=O)c3)nc(Nc3ccc(CCc4ccc(Nc5nc(Nc6cccc(S(=O)(=O)N(CCC(N)=O)CCC(N)=O)c6)nc(Nc6cccc(S(=O)(=O)N(CCC(N)=O)CCC(N)=O)c6)n5)cc4S(=O)(=O)O)c(S(=O)(=O)O)c3)n2)c1 |
| 7.30 | < 4.60 | 4.73 | NC(=O)CCN(CCC(N)=O)S(=O)(=O)c1cccc(Nc2nc(Nc3cccc(S(=O)(=O)N(CCC(N)=O)CCC(N)=O)c3)nc(Nc3ccc(-c4ccc(Nc5nc(Nc6cccc(S(=O)(=O)N(CCC(N)=O)CCC(N)=O)c6)nc(Nc6cccc(S(=O)(=O)N(CCC(N)=O)CCC(N)=O)c6)n5)cc4S(=O)(=O)O)c(S(=O)(=O)O)c3)n2)c1 |
| 5.54 | 4.75 | 4.83 | NC(=O)CCN(CCC(N)=O)S(=O)(=O)c1ccc(Nc2nc(Nc3ccc(S(=O)(=O)N(CCC(N)=O)CCC(N)=O)cc3)nc(Nc3ccc(-c4ccc(Nc5nc(Nc6ccc(S(=O)(=O)N(CCC(N)=O)CCC(N)=O)cc6)nc(Nc6ccc(S(=O)(=O)N(CCC(N)=O)CCC(N)=O)cc6)n5)cc4S(=O)(=O)O)c(S(=O)(=O)O)c3)n2)cc1 |
| < 4.60 | < 4.60 | < 4.60 | NC(=O)CCN(CCC(N)=O)S(=O)(=O)c1cccc(Nc2nc(Nc3cccc(S(=O)(=O)N(CCC(N)=O)CCC(N)=O)c3)nc(Nc3ccc(-c4ccc(Nc5nc(Nc6cccc(S(=O)(=O)N(CCC(N)=O)CCC(N)=O)c6)nc(Nc6cccc(S(=O)(=O)N(CCC(N)=O)CCC(N)=O)c6)n5)cc4CO)c(CO)c3)n2)c1 |
| < 4.60 | – | – | NC(=O)CCN(CCC(N)=O)C(=O)c1cccc(Nc2nc(Nc3cccc(C(=O)N(CCC(N)=O)CCC(N)=O)c3)nc(Nc3ccc(-c4ccc(Nc5nc(Nc6cccc(C(=O)N(CCC(N)=O)CCC(N)=O)c6)nc(Nc6cccc(C(=O)N(CCC(N)=O)CCC(N)=O)c6)n5)cc4S(=O)(=O)O)c(S(=O)(=O)O)c3)n2)c1 |
| < 4.60 | – | < 4.60 | COC(=O)c1cc(Nc2nc(Nc3cccc(S(=O)(=O)N(CCC(N)=O)CCC(N)=O)c3)nc(Nc3cccc(S(=O)(=O)N(CCC(N)=O)CCC(N)=O)c3)n2)ccc1-c1ccc(Nc2nc(Nc3cccc(S(=O)(=O)N(CCC(N)=O)CCC(N)=O)c3)nc(Nc3cccc(S(=O)(=O)N(CCC(N)=O)CCC(N)=O)c3)n2)cc1C(=O)OC |
| 6.60 | 4.70 | 4.69 | Cc1cc(-c2cc(C)c(Nc3nc(Nc4cccc(S(=O)(=O)N(CCC(N)=O)CCC(N)=O)c4)nc(Nc4cccc(S(=O)(=O)N(CCC(N)=O)CCC(N)=O)c4)n3)cc2S(=O)(=O)O)c(S(=O)(=O)O)cc1Nc1nc(Nc2cccc(S(=O)(=O)N(CCC(N)=O)CCC(N)=O)c2)nc(Nc2cccc(S(=O)(=O)N(CCC(N)=O)CCC(N)=O)c2)n1 |

From ChEMBL document CHEMBL1131306, “Novel and specific respiratory syncytial virus inhibitors that target virus fusion” (J Med Chem, 1998)
